Experimental data: ChEMBL document CHEMBL3734652, “Pyrrolo[3,4-c]pyridine-1,3(2H)-diones: A Novel Antimycobacterial Class Targeting Mycobacterial Respiration” (J Med Chem, 2015)
pIC50: −log10 of the molar value. In brackets after ≈: the same amount, converted by molar mass.

What was measured:
[1] = test system: Mycobacterium tuberculosis; experiment: Antimicrobial activity against Mycobacterium tuberculosis H37RvMA under GAST/Fe medium assessed as growth inhibition after 14 days by alamar blue assay; format: functional; details: 336 h
Procedure, shortened: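 Broth microdilution in GAST/Fe medium against fully virulent Mtb H37RvMa or its derived strains (cytochrome bd oxidase deletion ΔcydKO; qcrB Ala317Thr point mutant). Plates were incubated 14 days, growth was read by Alamar Blue, and MIC90 was taken as the potency value.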

[2] = Kinetic solubility in FaSSIF at pH 6.5 after 2 hours at 25 degC by shake flask method; format: physicochemical; details: read-out: Kinetic_solubility
[3] = Metabolic stability in rat liver microsomes assessed as residual compound at 0.1 uM after 30 mins by LC-MS/MS method in presence or absence of NADPH; format: ADME; details: read-out: Stability
[4] = Metabolic stability in human liver microsomes assessed as residual compound at 0.1 uM after 30 mins by LC-MS/MS method in presence or absence of NADPH; format: ADME; details: read-out: Stability
[5] = test system: Vero; experiment: Cytotoxicity against African green monkey Vero cells assessed as cell viability by MTT assay; format: cell-based; details: Chlorocebus sabaeus
Procedure, shortened: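 VERO kidney epithelial cells from African green monkey were exposed to compounds at concentrations up to 100 μM, and IC₅₀ was reported.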

[6] = Metabolic stability in mouse liver microsomes assessed as residual compound at 0.1 uM after 30 mins by LC-MS/MS method in presence or absence of NADPH; format: ADME; details: read-out: Stability
[7] = test system: Liver; experiment: Drug level in BALB/c mouse liver microsomes treated with 7-Amino-2-benzyl-4-methyl-6-(3-methyl-1,2,4-oxadiazol-5-yl)-1H-pyrrolo[3,4-c]pyridine-1,3(2H)-dione at 10 uM after 1 hr by LC-MS analysis; format: ADME
[8] = test system: Plasma; experiment: Drug metabolism in C57/BL6 mouse plasma treated with 7-Amino-2-benzyl-4-methyl-6-(3-methyl-1,2,4-oxadiazol-5-yl)-1H-pyrrolo[3,4-c]pyridine-1,3(2H)-dione by LC-MS analysis; format: ADME, cell-free

Structure (SMILES) | MIC90 [1] | solubility kinetic at 2 h [2] | remaining at 0.5 h, 0.1 µM [3] | remaining at 0.5 h, 0.1 µM [4] | pIC50 [5] | remaining at 0.5 h, 0.1 µM [6] | Drug metabolism [7] | Drug metabolism [8]
CNC(=O)c1nc(C)c2c(c1N)C(=O)N(Cc1ccccc1)C2=O | > 160 µM | 41 µM (≈ 13.3 µg/mL) |  |  |  |  |  | 
Cc1noc(-c2nc(C)c3c(c2N)C(=O)N(Cc2cccc(C(F)(F)F)c2)C3=O)n1 | < 0.156 µM | < 5 µM |  |  |  |  |  | 
Cc1noc(-c2nc(C)c3c(c2N)C(=O)N(Cc2ccc(-c4ccncc4)cc2)C3=O)n1 | 160 µM (≈ 68.2 µg/mL) | < 5 µM |  |  |  |  |  | 
Cc1noc(-c2nc(C)c3c(c2N)C(=O)N(CC2CCNCC2)C3=O)n1 | > 160 µM | 160 µM (≈ 57 µg/mL) |  |  |  |  |  | 
COc1ccc(CN2C(=O)c3c(C)nc(-c4nc(C)no4)c(N)c3C2=O)cc1 | < 0.156 µM | < 5 µM |  |  |  |  |  | 
Cc1noc(-c2nc(C)c3c(c2N)C(=O)N(C(C)c2ccccc2)C3=O)n1 (centres undefined) | 1.25 µM (≈ 0.454 µg/mL) | 10.9 µM (≈ 3.96 µg/mL) |  |  |  |  |  | 
Cc1noc(-c2nc(C)c3c(c2N)C(=O)N(Cc2ccc(Cl)cn2)C3=O)n1 | 2.5 µM (≈ 0.962 µg/mL) | < 5 µM |  |  |  |  |  | 
Cc1noc(-c2nc(C)c3c(c2N)C(=O)N(CC2CCOCC2)C3=O)n1 | 20 µM (≈ 7.15 µg/mL) | 5.7 µM (≈ 2.04 µg/mL) |  |  |  |  |  | 
Cc1noc(-c2nc(C)c3c(c2N)C(=O)N(Cc2ccc(C#N)cc2)C3=O)n1 | > 160 µM | < 5 µM |  |  |  |  |  | 
Cc1nc(C(=O)N(C)C)c(N)c2c1C(=O)N(Cc1ccccc1)C2=O | > 160 µM | 172 µM (≈ 58.2 µg/mL) | 51% | 72% | < 4.00 | 47% |  | 
Cc1noc(-c2nc(C)c3c(c2N)C(=O)N(Cc2ccc(OC(F)F)cc2)C3=O)n1 | < 0.156 µM | < 5 µM |  |  |  |  |  | 
Cc1noc(-c2nc(C)c3c(c2N)C(=O)N(Cc2cccc(F)c2)C3=O)n1 | < 0.156 µM | < 5 µM |  |  |  |  |  | 
CO[C@H]1/C=C/O[C@@]2(C)Oc3c(C)c(O)c4c(O)c(c(/C=N/N5CCN(C)CC5)c(O)c4c3C2=O)NC(=O)/C(C)=C\C=C\[C@H](C)[C@H](O)[C@@H](C)[C@@H](O)[C@@H](C)[C@H](OC(C)=O)[C@@H]1C [RIFAMPIN] | 0.009 µM (≈ 0.00741 µg/mL) |  |  |  |  |  |  | 
Cc1noc(-c2nc(C)c3c(c2N)C(=O)N(Cc2ccc(S(C)(=O)=O)cc2)C3=O)n1 | 0.31 µM (≈ 0.133 µg/mL) | < 5 µM |  |  |  |  |  | 
COc1ccccc1CN1C(=O)c2c(C)nc(-c3nc(C)no3)c(N)c2C1=O | 0.31 µM (≈ 0.118 µg/mL) | < 5 µM |  |  |  |  |  | 
CCOC(=O)c1ncc2c(c1N)C(=O)N(Cc1ccccc1)C2=O | 20 µM (≈ 6.51 µg/mL) |  |  |  |  |  |  | 
COC(=O)c1nc(C)c2c(c1N)C(O)N(Cc1ccccc1)C2=O (centres undefined) | 2.5 µM (≈ 0.818 µg/mL) | 200 µM (≈ 65.5 µg/mL) | 70% | 55% | < 4.00 | 69% |  | 
Cc1nc(-c2nc(C(F)(F)F)no2)c(N)c2c1C(=O)N(Cc1ccccc1)C2=O | 20 µM (≈ 8.07 µg/mL) | < 5 µM | 83% | 100% | < 4.00 | 20% |  | 
Cc1noc(-c2nc(C)c3c(c2N)C(=O)N(Cc2ccc(Cl)cc2)C3=O)n1 | 0.62 µM (≈ 0.238 µg/mL) | < 5 µM |  |  |  |  |  | 
Cc1nnc(-c2nc(C)c3c(c2N)C(=O)N(Cc2ccccc2)C3=O)o1 | > 160 µM | < 5 µM | 50% | 63% | < 4.00 | 57% |  | 
Cc1nc(C(N)=O)c(N)c2c1C(=O)N(Cc1ccccc1)C2=O | > 160 µM | < 5 µM |  |  |  |  | metabolite_detected | metabolite_detected
Cc1noc(-c2nc(C)c3c(c2N)C(=O)N(Cc2ccc(OC(F)(F)F)cc2)C3=O)n1 | 0.62 µM (≈ 0.269 µg/mL) | < 5 µM |  |  |  |  |  | 

Structure (SMILES) | MIC90 [1] | solubility kinetic at 2 h [2] | remaining at 0.5 h, 0.1 µM [3] | remaining at 0.5 h, 0.1 µM [4] | pIC50 [5] | remaining at 0.5 h, 0.1 µM [6] | Drug metabolism [7] | Drug metabolism [8]
Cc1noc(-c2nc(C)c3c(c2N)C(=O)N(Cc2ccc(C(N)=O)cc2)C3=O)n1 | > 160 µM | < 5 µM |  |  |  |  |  | 
Cc1nc(C(=O)OC2CC2)c(N)c2c1C(=O)N(Cc1ccccc1)C2=O | 1.25 µM (≈ 0.439 µg/mL) | 202 µM (≈ 71 µg/mL) | 9.6% | 61% |  | 36% |  | 
Cc1nc(C#N)c(N)c2c1C(=O)N(Cc1ccccc1)C2=O | > 160 µM | < 5 µM | 100% | 98% |  | 99% |  | 
CCOC(=O)c1nc(C)c2c(c1N)C(=O)N(c1ccccc1)C2=O | > 160 µM | 5 µM (≈ 1.63 µg/mL) |  |  |  |  |  | 
Cc1noc(-c2nc(C)c3c(c2N)C(=O)N(Cc2ccc(Br)cc2)C3=O)n1 | < 0.156 µM | < 5 µM |  |  |  |  |  | 
Cc1noc(-c2nc(C)c3c(c2N)C(=O)N(Cc2ccccc2C(F)(F)F)C3=O)n1 | > 160 µM | < 5 µM |  |  |  |  |  | 
Cc1noc(-c2nc(C)c3c(c2N)C(=O)N(Cc2ccc(CO)cc2)C3=O)n1 | 0.62 µM (≈ 0.235 µg/mL) | < 5 µM |  |  |  |  |  | 
Cc1noc(-c2nc(C)c3c(c2N)C(=O)N(Cc2ccc(-n4cccn4)cc2)C3=O)n1 | 40 µM (≈ 16.6 µg/mL) | < 5 µM |  |  |  |  |  | 
Cc1noc(-c2nc(C)c3c(c2N)C(=O)N(Cc2ccccc2F)C3=O)n1 | 0.3 µM (≈ 0.11 µg/mL) | < 5 µM |  |  |  |  |  | 
COC(=O)c1nc(C)c2c(c1N)C(=O)N(Cc1ccccc1)C2=O | 0.15 µM (≈ 0.0488 µg/mL) | 7.4 µM (≈ 2.41 µg/mL) |  |  |  |  |  | 
CCCOC(=O)c1nc(C)c2c(c1N)C(=O)N(Cc1ccccc1)C2=O | < 0.156 µM | < 5 µM | 3.3% | 3.4% |  | 8.8% |  | 
Cc1noc(-c2nc(C)c3c(c2N)C(=O)N(Cc2ccc(F)cc2)C3=O)n1 | 0.31 µM (≈ 0.114 µg/mL) | < 5 µM |  |  |  |  |  | 
Cc1noc(-c2nc(C)c3c(c2N)C(=O)N(Cc2ccc(N(C)C)cc2)C3=O)n1 | 20 µM (≈ 7.85 µg/mL) | 7.4 µM (≈ 2.9 µg/mL) |  |  |  |  |  | 
CCOC(=O)c1nc(C)c2c(c1N)C(=O)N(Cc1ccccc1)C2O (centres undefined) | 0.144 µM (≈ 0.0492 µg/mL) | 41.5 µM (≈ 14.2 µg/mL) | 81% | 99% | < 4.00 | 89% |  | 
Cc1noc(-c2nc(C)c3c(c2N)C(=O)N(Cc2ccc(SC(F)(F)F)cc2)C3=O)n1 | 1.2 µM (≈ 0.539 µg/mL) | < 5 µM |  |  |  |  |  | 
Cc1noc(-c2nc(C)c3c(c2N)C(=O)N(Cc2ccccc2Cl)C3=O)n1 | 1.25 µM (≈ 0.48 µg/mL) | < 5 µM |  |  |  |  |  | 
Cc1noc(-c2nc(C)c3c(c2N)C(=O)N(Cc2ccc(Oc4ccc(F)cc4)cc2)C3=O)n1 | < 0.156 µM | 23.8 µM (≈ 10.9 µg/mL) |  |  |  |  |  | 
Cc1noc(-c2nc(C)c3c(c2N)C(=O)N(Cc2ccncc2)C3=O)n1 | 20 µM (≈ 7.01 µg/mL) | 26.4 µM (≈ 9.25 µg/mL) |  |  |  |  |  | 
Cc1nc(C(=O)NO)c(N)c2c1C(=O)N(Cc1ccccc1)C2=O | > 160 µM |  | 46% | 80% |  | 58% |  | 
Cc1noc(-c2nc(C)c3c(c2N)C(=O)N(Cc2ccc(C(F)(F)F)cc2)C3=O)n1 | 20 µM (≈ 8.35 µg/mL) | < 5 µM |  |  |  |  |  | 
Cc1nc(C(=O)NC#N)c(N)c2c1C(=O)N(Cc1ccccc1)C2=O | > 160 µM | 185 µM (≈ 62 µg/mL) | 92% | 99% |  | 95% | metabolite_detected | metabolite_detected
Cc1noc(-c2nc(C)c3c(c2N)C(=O)N(Cc2ccc(N4CCCC4=O)cc2)C3=O)n1 | > 160 µM | < 5 µM |  |  |  |  |  | 
